{
  "source": "paper PMC4363277",
  "about": "(Amino acids, 2015)",
  "test_system": "B16/F1 melanoma cells",
  "assay": "Cytotoxicity in B16/F1 melanoma cells",
  "assay_type": "cell-based, murine",
  "settings": "0.1 µM, 3 h incubation at 37 °C, MTT 5 days post treatment",
  "in_short": "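B16/F1 cells at 150/well, overnight in CO2 incubator, washed with RPMI 1640, then exposed 3 h at 37 °C to 0.1 µM test compound in binding medium; controls kept in culture medium only. Washed, grown 5 days with medium changed every other day; MTT (0.5 mg/mL) 3 h at 37 °C, formazan dissolved in acidic isopropanol, A570 minus A630. Survival = treated/control absorbance × 100%.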",
  "data": [
    {"substance": "[Cys^3,4,10, D-Phe^7, Arg^11]α-MSH3–13 [(Arg^11)CCMSH]", "values": [
      {"measurement": "decrease of survival percentage versus untreated control cells", "result": 15, "unit": "%"}
    ]}
  ]
}
